Assay results reported in ChEMBL document CHEMBL1139231 (J Med Chem, 2007).
The source made the active and inactive calls. The calls are words filed in the database; no cut-off is given here.

What was measured:
[1] = molecular target: T1, Sodium-dependent serotonin transporter (Homo sapiens, UniProt P31645); test: Displacement of [125I]RTI-55 from human SERT expressing HEK293 cells; type: cell-based
Procedure, shortened: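 Membranes from HEK293 cells stably expressing human DAT or SERT (lysed in hypotonic HEPES/EDTA, pelleted, resuspended in 0.32 M sucrose) preincubated with drug 10 min at rt, then [125I]RTI-55 added; 90 min rt in dark; filtration, scintillation counting. Krebs-HEPES buffer pH 7.4. Nonspecific: 5 µM mazindol (DAT) or 5 µM imipramine (SERT). Duplicate points, ≥3 experiments.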

[2] = molecular target: T2, Sodium-dependent noradrenaline transporter (Homo sapiens, UniProt P23975); test: Displacement of [125I]RTI-55 from human NET expressing HEK293 cells; type: cell-based
T2 sequence (P23975 whole entry): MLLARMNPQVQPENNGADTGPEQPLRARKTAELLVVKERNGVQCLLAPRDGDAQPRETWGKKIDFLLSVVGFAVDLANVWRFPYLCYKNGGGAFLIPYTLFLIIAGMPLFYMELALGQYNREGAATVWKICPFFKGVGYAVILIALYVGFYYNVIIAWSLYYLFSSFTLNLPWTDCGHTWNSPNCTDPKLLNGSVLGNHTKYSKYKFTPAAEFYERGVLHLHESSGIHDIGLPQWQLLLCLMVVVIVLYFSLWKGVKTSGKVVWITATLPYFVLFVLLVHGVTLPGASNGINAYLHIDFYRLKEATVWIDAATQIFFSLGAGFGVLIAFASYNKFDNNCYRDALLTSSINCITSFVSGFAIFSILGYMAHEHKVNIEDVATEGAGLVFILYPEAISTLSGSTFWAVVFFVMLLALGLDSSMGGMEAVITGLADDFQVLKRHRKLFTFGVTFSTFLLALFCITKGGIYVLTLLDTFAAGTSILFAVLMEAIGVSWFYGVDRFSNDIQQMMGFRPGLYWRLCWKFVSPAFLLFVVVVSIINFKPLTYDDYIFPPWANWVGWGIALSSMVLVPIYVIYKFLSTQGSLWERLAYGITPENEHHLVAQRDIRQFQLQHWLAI

[3] = molecular target: T1, Sodium-dependent serotonin transporter; test: Inhibition of [3H]5-HT uptake into human SERT expressing HEK293 cells; type: cell-based
Procedure, shortened: (§1)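 Intact HEK293 cells stably expressing human SERT or DAT, scraped and triturated, preincubated with drug 10 min at 25 °C in Krebs-HEPES pH 7.4; [3H]5-HT or [3H]DA (20 nM final) added for 10 min; filtration, scintillation counting. Nonspecific: 5 µM imipramine (SERT) or 5 µM mazindol (DAT). Triplicate points, ≥3 experiments.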

[4] = molecular target: T2, Sodium-dependent noradrenaline transporter; test: Inhibition of [3H]NE uptake into human NET expressing HEK293 cells; type: cell-based
[5] = molecular target: T3, Sodium-dependent dopamine transporter (Homo sapiens, UniProt Q01959); test: Displacement of [125I]RTI-55 from human DAT expressing HEK293 cells; type: cell-based
T3 sequence (Q01959 whole entry): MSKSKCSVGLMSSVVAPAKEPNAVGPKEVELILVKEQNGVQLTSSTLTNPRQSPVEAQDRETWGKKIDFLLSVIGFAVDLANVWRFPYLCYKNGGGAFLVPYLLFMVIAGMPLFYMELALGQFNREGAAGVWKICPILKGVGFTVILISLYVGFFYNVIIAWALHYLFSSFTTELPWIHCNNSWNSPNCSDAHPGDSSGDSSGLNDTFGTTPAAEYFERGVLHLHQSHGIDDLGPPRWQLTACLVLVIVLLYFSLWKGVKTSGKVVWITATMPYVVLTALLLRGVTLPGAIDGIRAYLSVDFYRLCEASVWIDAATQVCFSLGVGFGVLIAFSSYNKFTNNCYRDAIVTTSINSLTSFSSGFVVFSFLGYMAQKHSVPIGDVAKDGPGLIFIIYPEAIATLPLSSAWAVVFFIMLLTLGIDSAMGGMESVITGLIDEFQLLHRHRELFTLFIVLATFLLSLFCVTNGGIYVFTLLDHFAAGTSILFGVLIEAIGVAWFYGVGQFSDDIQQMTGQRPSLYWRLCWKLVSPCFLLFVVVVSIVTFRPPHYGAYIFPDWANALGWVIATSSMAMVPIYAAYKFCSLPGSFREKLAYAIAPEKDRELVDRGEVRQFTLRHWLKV

[6] = molecular target: T3, Sodium-dependent dopamine transporter; test: Inhibition of [3H]DA uptake at human DAT expressing HEK293 cells; type: cell-based; procedure, shortened: as §1
Mus musculus = test: Effect on locomotor activity in Swiss-Webster mouse at 30 mg/kg; type: functional, organism-based; parameters: dose 30 mg/kg
Procedure, shortened: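 Nonhabituated male Swiss-Webster mice (Hsd:ND4, 2-3 months), groups of eight, dosed ip (vehicle deionized water) immediately before testing; horizontal photobeam interruptions counted per 10 min over 8 h, one mouse per chamber, starting 2 h after lights on; compared with vehicle, p < 0.05.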

T1 sequence (P31645 whole entry): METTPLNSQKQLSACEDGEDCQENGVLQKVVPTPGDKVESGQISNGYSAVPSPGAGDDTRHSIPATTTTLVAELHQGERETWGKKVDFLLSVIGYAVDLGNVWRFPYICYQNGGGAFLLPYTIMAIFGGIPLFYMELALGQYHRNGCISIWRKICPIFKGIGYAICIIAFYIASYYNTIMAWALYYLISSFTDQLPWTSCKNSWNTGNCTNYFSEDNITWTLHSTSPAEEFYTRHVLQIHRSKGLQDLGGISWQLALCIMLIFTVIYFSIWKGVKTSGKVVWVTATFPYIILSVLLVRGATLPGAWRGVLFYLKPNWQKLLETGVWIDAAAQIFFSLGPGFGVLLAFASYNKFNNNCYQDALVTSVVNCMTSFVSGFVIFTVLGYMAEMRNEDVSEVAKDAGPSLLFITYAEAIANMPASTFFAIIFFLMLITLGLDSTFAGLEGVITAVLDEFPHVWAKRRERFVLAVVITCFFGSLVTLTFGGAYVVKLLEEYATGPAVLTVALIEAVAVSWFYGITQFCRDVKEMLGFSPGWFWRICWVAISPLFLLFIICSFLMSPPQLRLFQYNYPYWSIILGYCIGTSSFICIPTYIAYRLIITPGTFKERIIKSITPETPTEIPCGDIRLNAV

## CC(C)C(c1ccc(Cl)cc1)C1CCCCN1 (stereo not given)
[1]
  Ki: > 10000 µM
[2]
  Ki: > 10000 µM

## COC(=O)C(c1ccccc1)C1CCCCN1 (stereo not given) [METHYLPHENIDATE]
[3]
  IC50: 5.1 µM
[2]
  Ki: 0.66 µM
[4]
  IC50: 0.061 µM

## CCC(c1ccc(Cl)cc1)C1CCCCN1 (stereo not given)
[5]
  Ki: 1.8 µM
[1]
  Ki: 4.2 µM
[6]
  IC50: 2.8 µM
[3]
  IC50: 4.1 µM
[2]
  Ki: > 9.2 µM
[4]
  IC50: 1.3 µM

## CCC(CC)C(c1ccc(Cl)cc1)C1CCCCN1 (stereo in doubt; form 1)
[5]
  Ki: 0.4 µM
[1]
  Ki: 3.9 µM
[6]
  IC50: 0.24 µM
[3]
  IC50: > 9.4 µM
[2]
  Ki: 0.97 µM
[4]
  IC50: 0.33 µM

## CC(C)CC(c1ccc(Cl)cc1)C1CCCCN1 (stereo in doubt; form 2)
[5]
  Ki: 0.17 µM
[6]
  IC50: 0.38 µM
[2]
  Ki: 4.5 µM
[4]
  IC50: 0.75 µM

## CCCCCC(c1ccc(Cl)cc1)C1CCCCN1 (stereo in doubt; form 2)
[5]
  Ki: 0.87 µM
[1]
  Ki: 3.6 µM
[6]
  IC50: 0.65 µM
[3]
  IC50: 1.7 µM
[2]
  Ki: 1.5 µM
[4]
  IC50: 0.86 µM

## COC(=O)C(c1ccc(Cl)cc1)C1CCCCN1 (stereo in doubt; form 2)
[3]
  IC50: > 10000 µM
[2]
  Ki: > 6.1 µM

## CC(C)CC(c1ccc(C(C)C)cc1)C1CCCCN1 (stereo not given)
[5]
  Ki: > 6.5 µM
[6]
  IC50: > 9.1 µM
[4]
  IC50: > 8.7 µM

## CC(C)CC(c1ccc(Cl)cc1)C1CCCCN1 (stereo in doubt; form 1)
Mus musculus
  Activity: Active

## CCCCC(c1ccc(Cl)c(Cl)c1)C1CCCCN1 (stereo in doubt; form 1)
[5]
  Ki: 0.0023 µM
[1]
  Ki: 1.3 µM
[6]
  IC50: 0.0057 µM
[3]
  IC50: 1.4 µM
[2]
  Ki: 0.012 µM
[4]
  IC50: 0.027 µM

## CCC(CC)C(c1ccc(Cl)cc1)C1CCCCN1 (stereo in doubt; form 2)
[5]
  Ki: > 5.7 µM
[1]
  Ki: 4.8 µM
[6]
  IC50: 1.2 µM
[3]
  IC50: > 9.6 µM
[2]
  Ki: 4.3 µM
[4]
  IC50: 3.8 µM

## COC(=O)C(c1ccc(Cl)cc1)C1CCCCN1 (stereo in doubt; form 1)
[3]
  IC50: > 9.8 µM

## COc1cccc(C(CC(C)C)C2CCCCN2)c1 (stereo in doubt; form 1)
[5]
  Ki: 0.022 µM
[1]
  Ki: 4.2 µM
[6]
  IC50: 0.035 µM
[3]
  IC50: 2.7 µM
[2]
  Ki: 3.8 µM
[4]
  IC50: 0.33 µM

## CCCC(c1ccc(Cl)c(Cl)c1)C1CCCCN1 (stereo in doubt; form 1)
[5]
  Ki: 0.00097 µM
[1]
  Ki: 1.8 µM
[6]
  IC50: 0.0045 µM
[3]
  IC50: 0.56 µM
[2]
  Ki: 0.0039 µM
[4]
  IC50: 0.0081 µM

## Clc1ccc(C(Cc2ccccc2)C2CCCCN2)cc1 (stereo not given)
[4]
  IC50: > 8.8 µM

## CC(C)CC(c1cccc(Cl)c1)C1CCCCN1 (stereo in doubt; form 2)
[5]
  Ki: 0.14 µM
[6]
  IC50: 0.088 µM
[3]
  IC50: 0.87 µM
[2]
  Ki: 0.34 µM
[4]
  IC50: 0.073 µM

## CC(C)CCC(c1ccc(Cl)cc1)C1CCCCN1 (stereo in doubt; form 2)
[5]
  Ki: 0.51 µM
[1]
  Ki: 6.7 µM
[6]
  IC50: 0.68 µM
[3]
  IC50: > 8.3 µM
[2]
  Ki: 12 µM
[4]
  IC50: 3 µM

## CCCCCC(c1ccc(Cl)cc1)C1CCCCN1 (stereo in doubt; form 1)
[5]
  Ki: 0.023 µM
[1]
  Ki: 2.2 µM
[6]
  IC50: 0.045 µM
[3]
  IC50: 1.5 µM
[2]
  Ki: 0.16 µM
[4]
  IC50: 0.049 µM

## CC(C)CC(c1cccc(Cl)c1)C1CCCCN1 (stereo in doubt; form 1)
[5]
  Ki: 0.0037 µM
[6]
  IC50: 0.0028 µM
[3]
  IC50: 2.1 µM
[2]
  Ki: 0.023 µM
[4]
  IC50: 0.014 µM

## CC(C)CC(c1ccc(Cl)c(Cl)c1)C1CCCCN1C (stereo not given)
[4]
  IC50: 0.028 µM

## CCCC(c1ccc(Cl)c(Cl)c1)C1CCCCN1 (stereo in doubt; form 2)
[5]
  Ki: 0.043 µM
[1]
  Ki: 0.45 µM
[6]
  IC50: 0.088 µM
[3]
  IC50: 0.18 µM
[2]
  Ki: 0.03 µM
[4]
  IC50: 0.047 µM

## CCCC(c1ccc(Cl)cc1)C1CCCCN1 (stereo not given)
[5]
  Ki: 0.011 µM
[1]
  Ki: 2.7 µM
[6]
  IC50: 0.0074 µM
[3]
  IC50: 2.9 µM
[2]
  Ki: 0.2 µM
[4]
  IC50: 0.05 µM

## CC(C)CCC(c1ccc(Cl)cc1)C1CCCCN1 (stereo in doubt; form 1)
[5]
  Ki: 0.0036 µM
[1]
  Ki: 5 µM
[6]
  IC50: 0.014 µM
[3]
  IC50: 7.3 µM
[2]
  Ki: 0.83 µM
[4]
  IC50: 0.21 µM

## CC(c1ccc(Cl)cc1)C1CCCCN1 (stereo in doubt; form 2)
[5]
  Ki: > 3.9 µM
[1]
  Ki: > 9.1 µM
[6]
  IC50: 1.5 µM
[3]
  IC50: 4.7 µM
[2]
  Ki: > 6.3 µM
[4]
  IC50: 3.2 µM

## CC(C)CC(c1ccc(Cl)c(Cl)c1)C1CCCCN1 (stereo in doubt; form 2)
[5]
  Ki: 0.031 µM
[1]
  Ki: 0.45 µM
[6]
  IC50: 0.013 µM
[3]
  IC50: 0.29 µM
[2]
  Ki: 0.12 µM
[4]
  IC50: 0.019 µM

## COc1cccc(C(CC(C)C)C2CCCCN2)c1 (stereo in doubt; form 2)
[5]
  Ki: 0.95 µM
[1]
  Ki: 3.8 µM
[6]
  IC50: 0.14 µM
[3]
  IC50: 2.6 µM
[2]
  Ki: 12 µM
[4]
  IC50: 1.4 µM

## CCCCC(c1ccc(Cl)c(Cl)c1)C1CCCCN1 (stereo in doubt; form 2)
[5]
  Ki: 0.029 µM
[1]
  Ki: 1.1 µM
[6]
  IC50: 0.067 µM
[3]
  IC50: 0.55 µM
[2]
  Ki: 0.031 µM
[4]
  IC50: 0.063 µM

## CC(=O)C(c1ccccc1)C1CCCCN1 (stereo not given)
[5]
  Ki: 0.37 µM
[1]
  Ki: 7.8 µM
[6]
  IC50: 0.19 µM
[3]
  IC50: > 9.7 µM
[2]
  Ki: 2.7 µM
[4]
  IC50: 0.22 µM

## CC(C)(C)CC(c1ccc(Cl)cc1)C1CCCCN1 (stereo not given)
[3]
  IC50: > 8.3 µM
[2]
  Ki: > 5.5 µM

## CC(C)CC(c1ccc(Cl)c(Cl)c1)C1CCCCN1 (stereo in doubt; form 1)
[5]
  Ki: 0.001 µM
[1]
  Ki: 1.6 µM
[6]
  IC50: 0.0055 µM
[3]
  IC50: 1.1 µM
[2]
  Ki: 0.025 µM
[4]
  IC50: 0.009 µM

## Clc1ccc(C(CCCc2ccccc2)C2CCCCN2)cc1 (stereo in doubt; form 2)
[5]
  Ki: 2.9 µM
[1]
  Ki: 1.5 µM
[6]
  IC50: 1.4 µM
[3]
  IC50: 1.2 µM
[2]
  Ki: 1.5 µM
[4]
  IC50: 1.7 µM

## COc1ccc(C(CC(C)C)C2CCCCN2)cc1 (stereo in doubt; form 1)
[5]
  Ki: 0.052 µM
[1]
  Ki: 2.8 µM
[6]
  IC50: 0.025 µM
[3]
  IC50: 3.5 µM
[2]
  Ki: 3.1 µM
[4]
  IC50: 0.41 µM

## Clc1ccc(C(CCc2ccccc2)C2CCCCN2)cc1 (stereo not given)
[1]
  Ki: 1.8 µM
[3]
  IC50: 0.21 µM

## CC(c1ccc(Cl)cc1)C1CCCCN1 (stereo in doubt; form 1)
[5]
  Ki: 0.18 µM
[1]
  Ki: 4.9 µM
[6]
  IC50: 0.022 µM
[3]
  IC50: 1.9 µM
[2]
  Ki: 0.36 µM
[4]
  IC50: 0.035 µM

## COc1ccc(C(CC(C)C)C2CCCCN2)cc1 (stereo in doubt; form 2)
[5]
  Ki: 0.77 µM
[1]
  Ki: 0.95 µM
[6]
  IC50: 0.4 µM
[3]
  IC50: 1.2 µM
[2]
  Ki: 16 µM
[4]
  IC50: 1.6 µM

## Clc1ccc(C(CCCc2ccccc2)C2CCCCN2)cc1 (stereo in doubt; form 1)
[5]
  Ki: 0.44 µM
[1]
  Ki: 0.7 µM
[6]
  IC50: 0.29 µM
[3]
  IC50: 1.6 µM
[2]
  Ki: 0.49 µM
[4]
  IC50: 0.6 µM
